# PABP FP inh = PABP poly(A) RNA binding inhibitors, primary screen, biochemical, fluorescence polarization, uHTS; Polyadenylate-binding protein 1 (Homo sapiens), P11940; inhibition, % at 35 µM; hit rate 1% among 290,000;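 further: calls also rest on retests at 20 µM and on dose response follow-up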
# MT1-MMP act inh = blockers of MT1-MMP proenzyme processing, primary screen, HT1080 RFP-PRO-GFP cells, GFP/RFP fluorescence | AID 651647, 2012 | Matrix metalloproteinase-14 (Homo sapiens), P50281 | GFP/RFP ratio fluorescence, overnight; percent of plate control window, DMSO zero | GFP/RFP ratio change, % at 20 µM | hit rate 0.061% among 360,000;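 active means GFP/RFP ratio change of at least 30% with cell ATP level not reduced by more than half and red fluorescence within 50% of control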
#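 system = RFP-PRO-GFP reporter HT1080 cells | dosing = 20 µM single dose, 1% DMSO | timing = overnight cell settling, then overnight compound exposure, 37 °C, 5% CO2 | read-out basis = GFP/RFP fluorescence ratio | controls = DMSO and RFP-L50D-GFP cell wells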
# SKN-1 block = suppressors of acrylamide-induced Pgst-4::GFP reporter in worms, primary screen, SKN-1 inhibitor project, whole organism, uHTS, GFP/RFP fluorescence ratio, strain VP596; C. elegans VP596 Pgst-4::GFP/RFP ratio, 24 h; hit rate 0.49% among 360,000; inhibition, % at 21.8 µM;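 active means interference check ratio from 0.5 to 1.5 plus GFP to RFP signal ratio inhibition reaching or exceeding a fixed threshold, cut at about 30% in these data, passing the limit was not always enough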
# eIF4H FP inh = human eIF4H binding inhibitors, primary screen, translation initiation inhibitor project, biochemical, uHTS, fluorescence polarization; Eukaryotic translation initiation factor 4H (Homo sapiens), Q15056; eIF4H fluorescence polarization binding assay; inhibition, % at 35 µM; hit rate 0.94% among 290,000; AID 2012, 2009;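 further: calls also rest on retests at 20 µM and on dose response follow-up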
# MLLE-PAM2 inh = inhibitors of PABP1 MLLE–PAM2 peptide binding, primary screen, biochemical, fluorescence polarization, FITC-PAM2, GST-MLLE; Polyadenylate-binding protein 1 (Homo sapiens), P11940; inhibition, % at 20 µM; hit rate 0.36% among 360,000; in the data active means inhibition above about 35%, passing the limit was not always enough;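 further: plate controls were DMSO wells with GST-MLLE for no effect and wells lacking GST-MLLE protein for full effect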
# Active calls of the source: *; u = inconclusive; x = no result given. In the library only some 1.7% were active in any assay of this set; here they are far more common. Unless noted, how the calls were made is not given here.
SMILES,PABP FP inh,MT1-MMP act inh,SKN-1 block,eIF4H FP inh,MLLE-PAM2 inh
CC(C)(C)OC(=O)[C@H](Cc1ccccc1)NC(=O)c1nc[nH]c1C(=O)NCc1ccccc1,-3,-1,7,15,7
O=C(NC(=S)NC1CCSC1=O)c1cccc([N+](=O)[O-])c1 (stereo not given),7,-9,-19,-6,42*
CCNC(=S)NC(=NCc1cccnc1)Nc1nc(C)cc(C)n1,19,-4,6,16,65*
O=C1/C(=C/c2cccs2)SC(=S)N1NS(=O)(=O)c1ccccc1,12,0,19,-9,-17
CCCCC1(CC)SCC(=O)NC1=O (stereo not given),x,2,21,x,2
CCc1nc2c(OCc3ccccc3C(=O)OC)cccn2c1N(C)C(=O)CC(C)C,x,3,15,x,6
COc1ccccc1OCCNC(=O)CN1C(=O)NC2(CCCC2)C1=O,x,3,9,x,-1
CCc1nc2ccccc2n1CC(=O)N(C(C)CC)C1CCS(=O)(=O)C1 (stereo not given),-19,-2,47*,11,15
NC(=O)COC(=O)c1cccc2c1-c1ccccc1C2=O,53*,4,-5,u,13
Cc1n[nH]c(=O)c2c(NC(=O)CSc3c(Cl)cccc3Cl)oc(C)c12,x,0,13,x,43*
CC(OC(=O)CCN=C1NS(=O)(=O)c2ccccc21)C(=O)Nc1ccccc1F (stereo not given),x,-3,13,x,4
COc1cc(/C=C2\SC(=S)N(c3cccnc3)C2=O)ccc1O,-9,-26,-11,71*,-36
O=[N+]([O-])c1ccc(-c2ccc(/C=N/c3c(-c4ccco4)nc4ccccn34)o2)cc1,60*,-32,5,u,10
Cc1ccc(C(=O)NCCNC(=O)Cc2ccccc2)cn1,-3,0,-5,-4,6
Cc1ccc(S(=O)(=O)CC(=O)Nc2nnc(C(C)(C)C)s2)cc1,22,6,1,9,38*
CC1Cc2ccccc2N1C(=O)CN1C(=O)NC(C)(c2ccc3c(c2)OCCO3)C1=O (stereo not given),54*,-3,5,0.5*,-42
CC(c1nnc(SCC(=O)c2c(N)n(C3CC3)c(=O)[nH]c2=O)n1-c1ccc(F)cc1)N(C)C (stereo not given),x,4,0,x,5
COc1cc(C(=S)N2CCOCC2)cc(OC)c1OS(=O)(=O)c1ccc(C)cc1,0,4,-3,-1,42*
Cc1ccc(C(=O)NCC(=O)N2CCC3(CC2)NCCc2[nH]cnc23)cc1C,x,1,-1,x,-32
Cc1c(O)ccc2cc(S(=O)(=O)c3ccccc3)c(=O)oc12,12,-8,5,10,44*
c1ccc(-c2nn3c(Cn4nnc5ccccc54)nnc3s2)nc1,47,-1,-7,70*,30
Cc1ccc(-n2c(-c3cc(-c4ccco4)[nH]n3)n[nH]c2=S)c(Br)c1,45*,2,10,u,-75
O=C(O)c1cccc(Cn2c(Cl)c(/C=N/NC(=O)c3ccccc3)sc2=O)c1,4,1,-1,-6,-105
Cc1[nH]c2ccccc2c1/C=C(\C#N)C(=O)NC1CC1,0,4,-15,-7,-8
O=C(Cc1ccc(NC(=O)C2CCN(C(=O)C3CC3)CC2)cc1)Nc1cccc(C(=O)N2CCCC2)c1,x,3,7,x,1
SMILES,PABP FP inh,MT1-MMP act inh,SKN-1 block,eIF4H FP inh,MLLE-PAM2 inh
CCN(CC(=O)Nc1c(F)cccc1F)C(=O)CSCc1c(C)noc1C,x,1,6,x,-9
CC1CCc2sc3c(c2C1)c(=O)n(CC(=O)O)c(=O)n3Cc1ccc(Cl)cc1 (stereo not given),15,0,6,8,-28
[O-]/[N+](=C/c1ccc(F)cc1)c1ccc(Cl)cc1,0,0,9,-4,42*
Cc1ccc(S(=O)(=O)NCc2ccccc2)cc1C(=O)NC(C)c1ccc(S(N)(=O)=O)cc1 (stereo not given),x,-1,-4,x,6
CCOC(=O)[C@H]1[C@H]2COc3ccc(Br)cc3[C@H]2N2C(=O)CN(Cc3ccc(C)cc3)C(=O)[C@@]12C,x,-24,-9,x,47*
CC1=C(C(=O)N2CCOCC2)CC(CC(=O)NCc2cccs2)C(=O)N1Cc1ccccc1 (stereo not given),x,1,5,x,1
Nc1nc(Cl)nc2c1ncn2C1OCC(O)C(O)C1O (stereo not given),x,-1,15,x,-11
CCOc1ccc(/C=N/NC(=O)c2ccccc2C)cc1CN1CC2CC(C1)c1cccc(=O)n1C2 (stereo not given),x,-4,9,x,-9
Cc1ccc(NC(=O)CN2C(=O)S/C(=C/c3ccc(-c4cc(C(=O)O)ccc4C)o3)C2=O)cc1C,54*,-2,7,38,-4
Cc1cc(=O)[nH]c(SCn2nnc3ccccc3c2=O)n1,-5,7,3,-11,43*
CC1=NN(c2ccccc2)C(=O)/C1=C\C=C\c1ccccc1,11,4,-5,2,16
COc1ccc(C(=O)CSc2n[nH]c(-c3ccco3)n2)cc1,65*,3,-11,71*,2
N#CC1=C2N=C(N)c3ccccc3N2C2=C(C(=O)CCC2)C1c1ccccc1F (stereo not given),u,-11,0,u,87
CSc1ccc(CN(C)C(=O)c2cc(S(=O)(=O)NCc3ccccc3)ccc2C)cc1,x,10,-16,x,-2
Cc1oc(-c2cc(F)ccc2F)nc1CN1CCCN(C(=O)c2ccco2)CC1,-1,-4,-14,4,-12
C/C(=N\Nc1cccc(C(=O)O)c1)c1ccc(Cl)s1,1,1,3,61,-7
CCn1c(C)c(C)c2cc(C(=O)N3CCc4ccccc4C3)ccc21,16,-5,42*,-4,-32
CCOc1cc(C(=S)N2CCCC2)ccc1O,3,0,0,7,28
O=C(COC(=O)/C=C/c1ccc(F)cc1)NCC1CCCO1 (stereo not given),x,-1,5,x,-18
CC1(CCc2ccc3c(c2)OCO3)NCCc2c1[nH]c1ccccc21 (stereo not given),12,3,6,-9,-6
CC(=O)O[C@H]1[C@@H](O)[C@H](O)[C@H](Oc2c(O)c(C)c3c4c2[C@@H](C)CC[C@@H]4[C@@H](C)C[C@@H]3C=C(C)C)O[C@H]1C,x,1,40*,x,4
COc1ccc(C2=NO[C@@H]3[C@@H]4C[C@@H]([C@H]5C(=O)N(C)C(=O)[C@@H]45)[C@H]23)c(OC)c1,-7,1,14,-8,7
Cc1cccc(C)c1NC(=S)Nc1ccc(F)cc1,3,-2,-12,-3,44*

# Source: PubChem BioAssay
